# Hit rate of the full screen: of about 360,000 compounds, about 5,400 (1.5%) were called active.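 Rule for the calls: active = inhibition above a per-plate cutoff, the mean inhibition of test compounds on that plate plus 3 SD (cut at about 49% in these data); inactive = the rest.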 What follows is part of a selection rich in actives, with near analogues and random picks from the rest.
# Target: Trace amine-associated receptor 1 (Homo sapiens) (UniProt Q96RJ0)
# Experiment: blockers of beta-PEA-driven TAAR1 calcium signal – Fluo-8 calcium fluorescence, CHO RD-HGA16 cells, primary screen (AID 624466);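 note: 0% = DMSO plus EC80 beta-PEA response and 100% = DMSO alone without agonist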
# Conditions: CHO RD-HGA16 TAAR1, Fluo-8 calcium fluorescence, antagonist; at 3 µM; hits give high values
# Outline: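 Assay system: CHO-derived RD-HGA16 cells stably expressing human TAAR1 plus Gα16. Timing: 140 s kinetic read after compound, 140 s after agonist. Technique: kinetic Fluo-8 calcium fluorescence measurement. Measure: % inhibition of agonist calcium response.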
# Chain of Trace amine-associated receptor 1 (Homo sapiens) (Q96RJ0 whole entry, looked up): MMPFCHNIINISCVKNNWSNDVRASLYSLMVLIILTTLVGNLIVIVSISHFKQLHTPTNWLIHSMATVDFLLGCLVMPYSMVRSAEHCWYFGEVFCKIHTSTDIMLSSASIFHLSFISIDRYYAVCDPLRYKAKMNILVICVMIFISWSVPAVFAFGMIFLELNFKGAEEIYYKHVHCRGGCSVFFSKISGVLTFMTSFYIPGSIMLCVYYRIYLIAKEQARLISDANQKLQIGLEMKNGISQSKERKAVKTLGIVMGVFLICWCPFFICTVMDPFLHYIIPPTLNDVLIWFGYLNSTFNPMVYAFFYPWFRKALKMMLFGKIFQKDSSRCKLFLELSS
row,Structure (SMILES),inhibition
1,CCOc1ccc2[nH]c(=O)c(CN(CCCO)S(=O)(=O)c3ccc(F)cc3)cc2c1,28.9% (inactive)
2,O=C(O)c1ccc(NC(=O)c2cn(-c3ccccc3)nc2-c2ccc(Cl)cc2)cc1,73.7% (active)
3,Nc1c(C(=O)Nc2ccc3c(c2)OCCO3)nnn1Cc1ccccc1,10.6% (inactive)
4,Cc1ccc(S(=O)(=O)N2[C@@H](Cc3ccccc3)CO[C@H]2CC(=O)OCc2ccccc2)cc1,22.8% (inactive)
5,CN(C)c1ccc(/C=C2\NC(=S)N(Cc3ccccc3)C2=O)cc1,74.3% (active)
6,O=C1[C@H]2[C@@H](c3ccc(C(F)(F)F)cc3)N[C@]3(CCCN(Cc4ccc(Br)cc4)C3=O)[C@H]2C(=O)N1Cc1ccccc1,-23.7% (inactive)
7,C[C@H](CO)N1C[C@H](C)[C@H](CN(C)C(=O)Nc2ccc(C(F)(F)F)cc2)Oc2c(NC(=O)c3ccncc3)cccc2C1=O,3.31% (inactive)
8,CN(c1ccccc1)S(=O)(=O)c1ccc(NC(=O)COc2ccccc2)cc1,40.2% (inactive)
9,COc1ccc(CCNC(=O)c2ccccc2OCc2ccccc2)cc1,-1.77% (inactive)
10,CC(=N\NC(=O)c1cc(Br)ccc1O)/C(=N/O)C(=O)Nc1ccccc1,-8.22% (inactive)
11,CCCCn1c(SCC(=O)N2CCC(C(=O)OCC)CC2)nc2cc(S(N)(=O)=O)ccc21,-5.42% (inactive)
12,CCOc1ccc(CNC(=O)CCC(=O)N2CCSc3ccccc32)cc1,-0.53% (inactive)
13,CC1=NNC(=O)C1CCC(=O)N/N=C\c1ccc(Cl)c(Cl)c1 (stereo unspecified),-10.3% (inactive)
14,CN(C)S(=O)(=O)c1ccc(C(=O)NCCN=C2NS(=O)(=O)c3ccccc32)cc1,-8.85% (inactive)
15,c1ccc2c(c1)OCC(CNc1ncnc3nc[nH]c13)O2 (stereo unspecified),105% (active)
16,N#Cc1ccc(-c2nc3cc(C#N)c(C#N)cc3nc2-c2ccccc2)cc1C#N,-9.51% (inactive)
17,CSCCC(C(=O)NC(C)(C)C)n1c(-c2ccccc2)nc2ccccc21 (stereo unspecified),-24.9% (inactive)
18,Cc1cccc(N(C)C(=O)CN2C(=O)COc3ccc(S(=O)(=O)N4CCCCCC4)cc32)c1,28.5% (inactive)
19,O=C(O)CC/C(=C\c1cc2c(cc1Br)OCO2)c1nc2ccccc2s1,-13.4% (inactive)
20,CC(C)(C)SCCNC(=O)c1cccc([N+](=O)[O-])c1,-20.6% (inactive)
21,O=[N+]([O-])c1ccc(N=NNc2ccc([N+](=O)[O-])cc2)cc1,-6.71% (inactive)
22,Cc1ccc(C(=O)Nc2ccc(C)c(S(=O)(=O)N(C)C)c2)s1,11.3% (inactive)

row,Structure (SMILES),inhibition
1,O=C1CCN(Cc2ccccc2)CCN1[C@H](CSc1ccccc1)c1ccccc1,15.6% (inactive)
2,COc1ccc(C(=O)Nc2cc(S(=O)(=O)N3CCCC3)ccc2Cl)cc1,2.12% (inactive)
3,COc1cc(SC#N)ccc1N=Cc1c(C)[nH]n(-c2ccc(C)cc2)c1=O,87.5% (active)
4,CC(Oc1ccc2ccccc2c1)C(=O)NNC(=S)NC(=O)c1ccco1 (stereo unspecified),61.9% (active)
5,Cc1ccccc1S(=O)(=O)N1[C@@H](c2cccc(Cl)c2)C(C(=O)O)=CC[C@H]1c1ccc(Cl)cc1,50.1% (active)
6,Cc1ccc(CC2CC(=O)N(c3cc(C)ccc3C)C2=O)cc1 (stereo unspecified),-18.2% (inactive)
7,CCCCn1nc(C(=O)Nc2cccc(C(=O)NC3CC3)c2)c2ccccc2c1=O,48.7% (active)
8,COc1ccc(C2=NS(=O)(=O)N(C)C(C(=O)N(C)Cc3ccccc3)=C2)cc1,11.5% (inactive)
9,CC[C@H](NC(=O)[C@H](Cc1ccccc1)NC(=O)[C@H]1O[C@@H](n2cnc3c(=O)[nH]c(N)nc32)[C@H](O)[C@@H]1O)c1ccccc1,-41.7% (inactive)
10,O=C(c1ccc2ccccc2n1)N1CCN(c2ccccc2Cl)CC1,20.4% (inactive)
11,C=CCC[C@@H](Cc1ccc(F)cc1)C(=O)OC[C@H](Cc1c[nH]c2ccccc12)NC(=O)[C@@H](CC=C)CC(=O)N(CCO)Cc1ccccc1,38.4% (inactive)
12,COc1ccc(OCCNC(=O)c2cc(C3CC3)nc3c2cnn3C(C)C)cc1,48.8% (active)
13,Fc1ccc2[nH]c3c(N4CCSCC4)ncnc3c2c1,64.4% (active)
14,O=C(Nc1ccccn1)C1CCN(S(=O)(=O)c2ccccc2)CC1,0.4% (inactive)
15,COC(=O)C1=C(C)N(Cc2ccccc2C(F)(F)F)C(=NCc2ccc(OC)cc2)NC1c1cccc(C(F)(F)F)c1 (stereo unspecified),4.48% (inactive)
16,CC1CN(S(=O)(=O)c2ccc(C(=O)Nc3sccc3C(N)=O)cc2)CC(C)O1 (stereo unspecified),9.54% (inactive)
17,Cc1cc(SCC(=O)c2ccccc2)nc(SCC(=O)c2ccccc2)n1,51.6% (active)
18,O=C1[C@@H](c2ccccc2)[C@@H](c2ccccc2)N1c1ccccc1,-22.7% (inactive)
19,Cn1cccc1C(=O)NNC(=O)COc1ccc(Br)cc1,8.71% (inactive)
20,O=C(NCCc1c[nH]c2ccccc12)C1CCN(Cc2ccc(Br)cc2)CC1,2.79% (inactive)
21,CC1(C(=O)NCc2ccccc2)CSCC(=O)N1CCCN1CCOCC1 (stereo unspecified),-18.5% (inactive)
22,CCOc1cc(N2CCOCC2)c(OCC)cc1NC(=O)COC(=O)[C@H](Cc1c[nH]c2ccccc12)NC(C)=O,22.1% (inactive)

row,Structure (SMILES),inhibition
1,Nc1nc2c(ncn2[C@@H]2O[C@H](C(=O)N[C@@H](Cc3ccccc3)C(=O)NCc3ccccc3)[C@@H](O)[C@H]2O)c(=O)[nH]1,-6.97% (inactive)
2,O=C(NNC(=S)NC(=O)c1cn(-c2ccccc2)nc1-c1ccccc1)c1ccncc1,49.8% (active)
3,C=CC[C@@H](CC(=O)N[C@H](CO)Cc1ccccc1)C(=O)N[C@@H](COC(=O)[C@@H](CC=C)Cc1ccc(F)cc1)Cc1c[nH]c2ccccc12,9.92% (inactive)
4,O=C(CCCCCn1c(=S)[nH]c2cc3c(cc2c1=O)OCO3)N1CCN(c2ccc(F)cc2)CC1,11.1% (inactive)
5,COc1ccc(-c2[nH]ncc2CN(C)Cc2cccnc2)c(F)c1,-6.76% (inactive)
6,O=C1NC[C@@H](c2ccccc2)OC(=O)[C@H](Cc2ccc(F)cc2)CC/C=C/C[C@H]1CC(=O)N(CCO)Cc1ccccc1,74% (active)
7,O=C(NN=Cc1ccccc1O)NN=Cc1ccccc1O,53.9% (active)
8,CC(=O)c1ccc(NC(=O)c2cc(-c3cccs3)on2)cc1,5.25% (inactive)
9,C=CC1=CCN(S(=O)(=O)C(C)(C)C)[C@@H]1CCO,-20.8% (inactive)
10,COc1ccc(CNC(=O)CN(Cc2ccccc2Cl)C(=O)c2csnn2)cc1,10.7% (inactive)
11,O=C(/C=C(O)/C=C/c1ccc(O)cc1)/C=C/c1ccc(O)cc1,68.2% (active)
12,COC(=O)[C@]12C[C@H](CC(=O)N3CCN(C(=O)C4CC4)CC3)C(=O)N(Cc3ccc4c(c3)OCO4)C1=C[C@H](C(C)(C)C)O[C@@H]2C,1.35% (inactive)
13,CC(=O)c1ccccc1OCc1ccc(C(=O)c2ccccc2)cc1,71.8% (active)
14,COc1ccc(NS(=O)(=O)c2ccc(C(=O)Nc3c(C)n(C)n(-c4ccccc4)c3=O)cc2)cc1,-27.9% (inactive)
15,CN=C(NC#N)NCCSCc1nc[nH]c1C,-15.6% (inactive)
16,C[C@H]1CN([C@@H](C)CO)S(=O)(=O)c2ccc(-c3cccc(F)c3)cc2O[C@@H]1CN(C)C,-12.6% (inactive)
17,CCNS(=O)(=O)c1ccc(CCC(=O)N2CCN(c3ccc(OC)cc3)CC2)cc1,8.27% (inactive)
18,O=C(Nc1ccc(Cl)cc1)c1cccc(OC(=S)N2CCOCC2)c1,-20.4% (inactive)
19,CCC(c1nc2ccccc2[nH]1)n1c(=O)c(-c2cccs2)nc2ccccc21 (stereo unspecified),-2.04% (inactive)
20,CCOc1ccc(NC(=O)CN(C)C(=O)c2c(C)noc2C)cc1OCC,-17.5% (inactive)
21,COc1ccc(NC(=O)C2CCCN(S(=O)(=O)c3cccc4cccnc34)C2)cc1OC (stereo unspecified),66.5% (active)
22,COc1cc(/C=C/C(=O)Nc2ccc(OC)c(S(=O)(=O)N3CCOCC3)c2)ccc1OCC#N,14.8% (inactive)

row,Structure (SMILES),inhibition
1,N#Cc1ccc(C(C(=O)NCc2ccccc2)n2c(=O)c(-c3ccco3)nc3ccccc32)cc1 (stereo unspecified),-2.89% (inactive)
2,CCOC(=O)N1CCN(C(=O)C[C@H]2C[C@@]3(C(=O)OC)C(=C[C@H](C4CCCC4)O[C@@H]3C)N(Cc3ccccc3)C2=O)CC1,-6.31% (inactive)
3,O=C(NCc1cccnc1)c1ccc2nc([C@@H]3O[C@H](CO)[C@H](O)[C@H](O)[C@H]3O)[nH]c2c1,1.36% (inactive)
4,O=CN1CCN(C(=O)c2ccc(Br)o2)CC1,-11.1% (inactive)
5,C/C=N/N(c1ccccc1)c1ccccc1,-13.2% (inactive)
6,COc1ccc(C2=NOC(Cn3nc(C(=O)NCc4ccc5c(c4)OCO5)cc3-c3ccccc3)C2)cc1 (stereo unspecified),59.7% (active)
7,CC(NC(=O)c1ccccc1)C(=O)OCC(=O)Nc1cccc(S(=O)(=O)N2CCCC2)c1 (stereo unspecified),-4.21% (inactive)
8,C[C@@H]1ON(C)[C@H]2C[C@H]3c4cc(N5CCOCC5)ccc4CCN3C[C@@H]12,-3.17% (inactive)
9,Cc1ccc(SCc2c(C(=O)N/N=C/c3cccnc3)nnn2-c2nonc2N)cc1,63.7% (active)
10,COC(=O)c1cc(NC(=O)c2cccnc2)ccc1N1CCOCC1,-22% (inactive)
11,CN(C)CCCn1c(SCCN2C(=O)c3ccccc3C2=O)nc2ccccc2c1=O,-1.92% (inactive)
12,CC1CCCN(C(C(=O)Nc2ccc(C(C)C)cc2)c2ccc3c(c2)OCO3)C1 (stereo unspecified),-12.3% (inactive)
13,O=C(N/N=C/c1ccc(Cl)c(Cl)c1)c1ccc2nc[nH]c2c1,63.3% (active)
14,Cc1nc2nc(SCC(=O)c3ccccc3)[nH]c2cc1Br,-5.84% (inactive)
15,O=C(NCCN1C(=O)S/C(=C\c2cccnc2)C1=O)c1cccc(OC(F)F)c1,7.53% (inactive)
16,COC(=O)C[C@@H]1C=C[C@@H](NC(=O)c2ccc3c(c2)OCO3)[C@@H](CO)O1,8.18% (inactive)
17,COc1ccc(C(=O)Nc2cccc(NC(=O)c3ccc(OC)cc3OC)n2)c(OC)c1,64.8% (active)
18,CCOc1ccccc1CN1CCN(C2CCC2)CC1CCO (stereo unspecified),6.95% (inactive)
19,Cc1cccc(C(=O)OCC(=O)Nc2sccc2C(N)=O)c1C,-21.5% (inactive)
20,COC(=O)c1cc(S(=O)(=O)Nc2ccc(C)c(F)c2)c[nH]1,3.38% (inactive)
